ERAP1 HTS inh: blocks human ERAP1 aminopeptidase activity; recombinant ERAP1, Leu-AMC fluorescence, 60 min; inhibition, % at 10.7 µM; 0.15% of 340,000 active; AID 652197;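 active = mean replicate inhibition of at least 30%, or all replicates individually reaching that 30% level; inactive = mean below 30% and not every replicate reaching it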
SIRT5 block: sirtuin-5 (human) deacylase inhibition. Q9NXA8. Purified SirT5, succinyl-peptide AMC, trypsin-coupled fluorescence. inhibition, % at 15 µM. 1.1% of 330,000 active; in the data active = inhibition above about 15%
Target sequence (Q9NXA8 whole entry, looked up): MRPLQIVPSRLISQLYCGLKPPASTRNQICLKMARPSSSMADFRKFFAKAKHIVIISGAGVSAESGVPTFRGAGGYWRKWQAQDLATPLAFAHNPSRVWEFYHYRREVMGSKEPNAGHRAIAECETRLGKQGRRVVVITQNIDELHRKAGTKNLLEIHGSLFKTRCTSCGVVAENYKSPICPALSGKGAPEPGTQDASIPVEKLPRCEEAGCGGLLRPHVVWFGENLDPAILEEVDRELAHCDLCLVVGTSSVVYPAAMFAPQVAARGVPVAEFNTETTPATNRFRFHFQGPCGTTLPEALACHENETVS
FGF22 binding: binders of recombinant human FGF22 by thermal shift; SYPRO orange fluorescence; percent of sucrose octasulfate shift, DMSO zero; activity (Tm shift, normalised), % at 9.99 µM; 1.5% of 340,000 active;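 active = mean Tm shift, scaled 0 neutral to 100 positive control, at about 1.3% or above, every replicate too, limit read from the data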
Target sequence (Q9HCT0 whole entry, looked up): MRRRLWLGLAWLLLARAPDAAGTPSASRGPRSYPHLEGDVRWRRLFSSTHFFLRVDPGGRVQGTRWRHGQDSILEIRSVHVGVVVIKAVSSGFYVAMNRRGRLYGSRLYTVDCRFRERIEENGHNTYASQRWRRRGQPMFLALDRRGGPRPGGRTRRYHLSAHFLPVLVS
FN deposition inh: fibronectin deposition inhibition | AH1F fibroblasts, Alexa488-fibronectin deposition fluorescence, overnight | inhibition, % at 12.6 µM | 0.086% of 350,000 active | AID 743247;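 active = mean inhibition across replicates of 30% or more, regardless of how many single replicates reach that level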
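Assay system: AH1F fibroblasts assembling fluorescent fibronectin matrix; Amount: 10000 AH1F cells per well; Buffer or medium: DMEM, 2% serum; Probe or stimulus: Alexa488-fibronectin, 24 nM final in well; Doses: single compound dose, delivered by pin transfer; Incubation: 1 h adhesion, overnight exposure; Measured by: fluorescence 485/525 nm; Read-out: fibronectin deposition inhibition.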
PGC1a acetyl inh: lowers PGC1a acetylation signal in U2OS cells; AlphaScreen anti-acetyl-lysine; with virally co-expressed GCN5 acetyltransferase; inhibition, % at 15.6 µM; 0.17% of 350,000 active;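 active = every replicate shows inhibition of at least 40%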
Hits are given with their value; - = inactive; . = no result shown. Hits are enriched below; roughly 2.2% of the tested compounds scored in any of these assays.

SMILES	ERAP1 HTS inh	SIRT5 block	FGF22 binding	FN deposition inh	PGC1a acetyl inh
CCOc1ccc(S(=O)(=O)N2CCN(C(=S)NC3CC3)CC2)cc1	-	-	-	-	-
COc1cc(CN2CCN(C(c3ccccc3)c3ccccc3)CC2)cc(OC)c1OC	-	-	-	-	.
CN(C)CCN1CCN(C2CN(Cc3cn(Cc4ccccc4C(F)(F)F)nn3)S(=O)(=O)C2)CC1 (stereo not given)	-	20.6	15.0	-	-
CCC(=O)Nc1ccc2c(c1)OC[C@H](C)N(Cc1cccc(F)c1)C[C@@H](C)[C@H](OC)CN(C)C2=O	-	20	-	-	-
CSc1nnc(-c2cc[n+](C)cc2)n1CCO	102	-	-	-	.
O=S(=O)(N[C@H]1CC[C@H](CCn2cc(-c3ccc(F)cc3)nn2)O[C@H]1CO)c1ccccc1F	-	-	-	.	-
C[C@@H]1CN([C@H](C)CO)C(=O)Cc2cc(NC(=O)c3ccncc3)ccc2O[C@H]1CN(C)C(=O)Nc1ccccc1	-	-	-	.	-
CN(C)C(=O)[C@@H]1[C@@H](CO)[C@@H]2Cn3c(ccc(-c4ccccc4)c3=O)[C@H]1N2CCc1ccccc1	-	29	-	.	.
COc1ccc(NC(=O)CN(C)CC(=O)Nc2ccc(Cl)c(S(=O)(=O)N(C)C)c2)cc1	-	-	43	-	-
Cc1ccc(S(=O)(=O)Nc2ccc3c(c2)C(=O)N([C@@H](C)CO)C[C@H](C)[C@@H](CN(C)Cc2ccc4c(c2)OCO4)OCCCC[C@H](C)O3)cc1	-	-	-	.	.
COc1ccc(-c2sc3cc(OC)ccc3c2-c2ccc(OCCN3CCOCC3)cc2)cc1	-	-	-	-	-
Cc1ccc(S(=O)(=O)N(C)C[C@@H]2OCCCC[C@@H](C)Oc3ccc(NS(=O)(=O)c4ccccc4)cc3C(=O)N([C@H](C)CO)C[C@H]2C)cc1	-	22	-	-	-
COc1cc(Cl)c(C)cc1NC(=O)CSc1sc2c(O)cc(=O)[nH]c2c1C#N	-	15	-	-	.
CC(C)NC(=O)N(C)C[C@@H]1Oc2ccc(NC(=O)Cc3cn(C)c4ccccc34)cc2C(=O)N([C@H](C)CO)C[C@@H]1C	-	-	-	.	-
O=C(C[C@@H]1CC[C@H]2[C@@H](COC[C@H](O)CN2Cc2cc(F)ccc2F)O1)NCc1ccc(Cl)cc1	.	.	-	-	-
O=C(C[C@H]1CC[C@H]2[C@@H](COC[C@@H](O)CN2C(=O)c2ccncc2)O1)NC1Cc2ccccc2C1	-	-	-	-	-
CN(C)C(=O)c1cccc(-c2ccccc2[C@H]2[C@@H](C#N)N(C(=O)C3CC3)[C@@H]2CO)c1	-	29.4	-	-	-
COc1cc(-c2noc(C)c2/C=C/c2ccc(C(=O)O)cc2)cc(OC)c1OC	41.9	-	-	-	-
O=C(CCN1CCCCC1)NCC[C@@H]1CC[C@H](NC(=O)Cc2cccnc2)[C@@H](CO)O1	.	-	-	-	-
CCc1cc(-c2[nH]ncc2-c2ccc([N+](=O)[O-])cc2)c(O)cc1OC	.	.	.	.	-
C[C@@H]1CN([C@H](C)CO)C(=O)Cc2cc(NS(C)(=O)=O)ccc2O[C@H]1CN(C)S(=O)(=O)c1cccs1	-	-	-	-	-
COc1ccc(CN(C)C[C@@H]2Oc3c(NC(=O)c4cnccn4)cccc3C(=O)N([C@@H](C)CO)C[C@H]2C)cc1	-	-	-	-	-
COc1ccccc1-c1ccc2n(c1=O)C[C@@H]1[C@@H](CO)[C@H](C(=O)N3CCCCC3)[C@H]2N1CC1CC1	-	20	-	.	.
O=C1CN(C(=O)COC(=O)c2cc(S(=O)(=O)N3CCOCC3)ccc2Cl)c2ccccc2N1	-	-	43	-	-
CO[C@H]1CN(C)C(=O)c2cc(NC(=O)Nc3cccc(F)c3)ccc2OC[C@H](C)N(C)C[C@@H]1C	-	-	-	-	-
SMILES	ERAP1 HTS inh	SIRT5 block	FGF22 binding	FN deposition inh	PGC1a acetyl inh
CCCOC(=O)c1cc(=O)[nH]c2ccccc12	.	.	.	.	-
Cc1ccc(S(=O)(=O)Nc2ccc3c(c2)C(=O)N([C@@H](C)CO)C[C@H](C)[C@H](CN(C)Cc2ccc(C(F)(F)F)cc2)OCCCC[C@H](C)O3)cc1	-	15	-	-	-
Cc1ccc(-c2ccc([C@@H]3[C@H](CO)N4CCCCN(S(=O)(=O)c5ccccc5C)C[C@@H]34)cc2)cc1	-	-	-	.	-
O=C1C2C3C=CC(CC3)C2C(=O)N1/N=C/c1ccco1 (stereo not given)	-	-	44.0	-	.
COc1ccc(C(=O)Nc2ccc(C(F)(F)F)n(C)c2=O)cc1	-	-	44	-	.
OC(CCN1CCC2(CC1)OCCO2)C(F)(F)F (stereo not given)	-	-	43	.	-
COc1cccc2c(=O)n(CC(=O)N3CCCc4ccccc43)ccc12	-	23.0	-	-	-
CCOC(=O)c1ccc(NC(=O)NC(C)C2CCCO2)cc1 (stereo not given)	.	.	.	-	-
Cc1nn(-c2ccc([N+](=O)[O-])cc2)c2c1C(c1ccc(OC(F)F)cc1)N1C(=N2)C(=O)Nc2ccccc21 (stereo not given)	-	-	43	-	.
CC(=O)N1[C@@H]2CN(S(=O)(=O)c3cccc(C)c3)c3ccccc3[C@@H]2[C@@H]1CO	.	.	.	.	-
COCC(=O)N1C[C@H](C)[C@@H](OC)CN(C)C(=O)c2cc(NS(C)(=O)=O)ccc2OC[C@@H]1C	-	-	-	-	-
C[C@H](CO)N1C[C@H](C)[C@@H](CN(C)C(=O)c2cccc(F)c2)Oc2ncc(-c3cccnc3)cc2C1=O	-	-	-	-	-
COc1cc(/C=C2\CCCc3c2nc2ccccc2c3C(=O)O)cc(Br)c1O	-	-	21	-	-
Cc1cc(CN2CCCC(CO)(Cc3cccc(Cl)c3)C2)n[nH]1 (stereo not given)	-	-	44	-	.
CC(C)[C@H](NC(=O)OCc1ccccc1)C(=O)OCC(=O)NCc1ccco1	-	.	43	-	-
CCN(CCn1cccn1)Cc1nc(-c2ccc(OC)cc2)no1	-	-	43.1	-	.
C[C@@H]1CN([C@H](C)CO)C(=O)c2cccc(NC(=O)CCCCCC(=O)Nc3ccccc3N)c2O[C@H]1CN(C)Cc1ccccc1	-	-	-	.	-
Cc1c(NC(=O)c2ccc3nsnc3c2)cccc1[N+](=O)[O-]	-	-	-	32.8	-
O=C1c2ccccc2C(=O)C1c1ccncc1	.	.	.	.	-
CCCCC1=CC2=C(c3ccco3)C(=O)C(C)(OC(=O)c3ccc(OC)cc3)C(=O)C2=CN1CCCOC(C)C (stereo not given)	-	33.9	-	-	-
C[C@@H]1CN([C@H](C)CO)C(=O)Cc2cc(NC(=O)CCN3CCOCC3)ccc2O[C@@H]1CN(C)Cc1ccc(Cl)c(Cl)c1	-	-	-	.	-
COc1ccc(S(=O)(=O)Nc2ccc3c(c2)CC(=O)N([C@@H](C)CO)C[C@H](C)[C@@H](CN(C)C(=O)Nc2cccc4ccccc24)O3)cc1	-	-	-	-	-
CCN(CC)C(=O)C(=O)c1cccn1-c1cccc(OC)c1C#N	-	-	45	-	.
COc1ccc(CNC(=O)C2CCN(S(=O)(=O)c3ccccc3)CC2)cc1	-	-	-	-	-
C[C@@H]1CCCCO[C@@H](CN(C)S(C)(=O)=O)[C@H](C)CN([C@H](C)CO)C(=O)c2cc(NC(=O)CCC(F)(F)F)ccc2O1	.	.	.	.	-
CS(=O)(=O)Nc1cccc(C2=NN(C(=O)CCC(=O)O)C(c3cccs3)C2)c1 (stereo not given)	-	-	-	-	-
O=C(CNC(=O)c1ccccc1Br)N/N=C/c1ccccc1O	-	-	43	-	.
CCOC(=O)CC1=NN(c2ccccc2)C(=O)C1	-	-	-	-	-
CCOc1ccc(-c2nnc3ccc(SCC(=O)Nc4nc5ccccc5s4)nn23)cc1	-	-	6.6	-	.
O=C(Cc1ccccn1)NCC[C@H]1CC[C@H](NS(=O)(=O)c2ccc(F)cc2)[C@@H](CO)O1	-	-	-	.	-

Compound activity as filed in PubChem.
